Series [1] in a line: Acute toxicity in mice, after intraperitoneal administration. The series is classed as organism-based. Conditions: mouse, in vivo, ip. In outline:
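Mice, groups of 10, given compound suspended in 1% methylcellulose ip at 10 mL/kg, then housed with food and water ad libitum. Observed hourly up to 6 h; deaths recorded at 24 and 48 h.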

Series [2] relates to Mus musculus. Description: Prevention of tetrabenazine (TBZ)-induced ptosis in mice after intraperitoneal administration. The series is classed as functional, organism-based. The method in brief: (§1)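 Mice given compound ip in 1% methylcellulose (10 mL/kg), 30 min before tetrabenazine 40 mg/kg base ip; solvent+TBZ control per test. Ptosis scored 30 min after TBZ (+1 min) as 100/50/0% (closed/half/open), not normalized.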

In series [3] the test system is Mus musculus. Description: Prevention of tetrabenazine induced ptosis in mice following i.p. administration. The series is classed as functional. Conditions: ip. In outline:
as §1

A short description of series [4]: Therapeutic index (TI), ratio of LD50 and ED50 (TBZ) in mice after i.p. administration. As to conditions: mouse, in vivo, ip.

The values below come from ChEMBL document CHEMBL1122631, “2,3,4,4a,5,9b-Hexahydro-1H-indeno[1,2-b]pyridines: potential antidepressants” (J Med Chem, 1984).

Broadly, the LD50 is the dose expected to kill half of the subjects tested. A lower LD50 goes with greater toxicity. Broadly, the ED50 is the dose that gives a 50% effect, or the effect in half of the subjects.

Regarding `CN1CCC[C@H]2[C@@H](c3ccc(F)cc3)c3ccccc3[C@H]21`, the LD50 in series [1] came out at 22 mg/kg. Also, the ED50 entry in the series on Mus musculus [2] was “No activity detected up to a dose of 1/5 LD50 ip in mice”.

In turn, `CN(C)c1ccc([C@H]2c3cc(O)ccc3[C@H]3NCCC[C@@H]23)cc1` showed an LD50 in series [1] of 67 mg/kg. In the series on Mus musculus [2], the ED50 result is “No activity detected up to a dose of 1/5 LD50 ip in mice”.

As to `Cc1ccc([C@@H]2c3ccccc3[C@H]3NCCC[C@@H]23)cc1`, it took a dose of 1 mg/kg to reach the 50% effect level in the series on Mus musculus [3] (ED50). In series [4], the selectivity ratio was determined as 60. The molecule also showed an LD50 in series [1] of 60 mg/kg.

Molecule `Fc1ccc([C@H]2c3ccccc3[C@H]3NCCC[C@@H]23)cc1` returned an LD50 in series [1] of 61 mg/kg. In the series with Mus musculus [2], the ED50 result was “No activity detected up to a dose of 1/5 LD50 ip in mice”.

Consider `c1ccc([C@H]2c3ccccc3[C@H]3NCCC[C@@H]23)cc1`, for which the LD50 in series [1] was determined as 50 mg/kg. In addition, the ED50 entry in the series on Mus musculus [2] is “No activity detected up to a dose of 1/5 LD50 ip in mice”.

In series [1], `Cc1cccc([C@H]2c3ccccc3[C@@H]3[C@H]2CCCN3C)c1` yielded an LD50 of 5 mg/kg. The ED50 result with Mus musculus [2] is “No activity detected up to a dose of 1/5 LD50 ip in mice”.

As for `CN(C)c1ccc([C@@H]2c3cc(O)ccc3[C@H]3NCCC[C@@H]23)cc1`, the 50% lethal dose (LD50) in series [1] was 159 mg/kg. Also, the ED50 result in the series with Mus musculus [2] was “No activity detected up to a dose of 1/5 LD50 ip in mice”.

Regarding `COc1cc2c(cc1OC)[C@H]1NCCC[C@H]1[C@H]2c1ccccc1`, the LD50 in series [1] is 70 mg/kg. Further, in the series with Mus musculus [2], the ED50 result is “No activity detected up to a dose of 1/5 LD50 ip in mice”.

In turn, `CC(C)c1ccc([C@@H]2c3cc(O)ccc3[C@H]3NCCC[C@@H]23)cc1` showed an LD50 in series [1] of 50 mg/kg. Besides, the ED50 entry in the series on Mus musculus [2] was “No activity detected up to a dose of 1/5 LD50 ip in mice”.

Regarding `COc1ccc2c(c1)[C@H](c1ccc(N(C)C)cc1)[C@@H]1CCCN[C@H]21`, in series [1], the LD50 was 48 mg/kg. Besides, the ED50 result with Mus musculus [2] was “No activity detected up to a dose of 1/5 LD50 ip in mice”.

Molecule `Cc1cccc([C@@H]2c3ccccc3[C@H]3NCCC[C@@H]23)c1` displayed an ED50 in the series on Mus musculus [3] of 0.3 mg/kg. For the same molecule, in series [1], the LD50 was 21 mg/kg.

As to `Nc1ccc([C@H]2c3cc(O)ccc3[C@H]3NCCC[C@@H]23)cc1`, the LD50 in series [1] was 85 mg/kg. Besides, the ED50 result with Mus musculus [2] is “No activity detected up to a dose of 1/5 LD50 ip in mice”.

`Cc1cccc([C@H]2c3ccccc3[C@H]3NCCC[C@@H]23)c1` returned an LD50 in series [1] of 34 mg/kg. In the series on Mus musculus [2], the ED50 result is “No activity detected up to a dose of 1/5 LD50 ip in mice”.

`Cc1ccccc1[C@@H]1c2ccccc2[C@H]2NCCC[C@@H]12`: the median lethal dose (LD50) in series [1] worked out at 80 mg/kg. Besides, the ED50 entry in the series with Mus musculus [2] is “No activity detected up to a dose of 1/5 LD50 ip in mice”.

In the case of `Cc1ccc([C@H]2c3ccccc3[C@@H]3[C@H]2CCCN3C)cc1`, the LD50 in series [1] was less than 1 mg/kg. In addition, the ED50 entry with Mus musculus [2] is “No activity detected up to a dose of 1/5 LD50 ip in mice”.

`Cc1ccccc1[C@H]1c2ccccc2[C@H]2NCCC[C@@H]12`: in series [1], the LD50 was 52 mg/kg. Moreover, the ED50 result with Mus musculus [2] is “No activity detected up to a dose of 1/5 LD50 ip in mice”.

The molecule `CN1CCC[C@H]2[C@@H](c3ccccc3)c3ccccc3[C@H]21` yielded an LD50 in series [1] of 36 mg/kg. Besides, the ED50 entry with Mus musculus [2] was “No activity detected up to a dose of 1/5 LD50 ip in mice”.

In series [1], `COc1ccc2c(c1)[C@@H](c1ccc(C)cc1)[C@@H]1CCCN(C)[C@H]21` gave an LD50 of 67 mg/kg. Further, the ED50 result in the series on Mus musculus [2] was “No activity detected up to a dose of 1/5 LD50 ip in mice”.

The molecule `CN1CCC[C@H]2[C@@H](c3ccccc3F)c3ccccc3[C@H]21` had a 50% lethal dose (LD50) in series [1] of 8 mg/kg. Also, in the series with Mus musculus [2], the ED50 entry is “No activity detected up to a dose of 1/5 LD50 ip in mice”.

In turn, `Cc1ccc([C@H]2c3ccccc3[C@H]3NCCC[C@@H]23)cc1` gave a median effective dose (ED50) with Mus musculus [3] of 20 mg/kg. Moreover, the selectivity ratio in series [4] was found to be 6. In series [1], this molecule returned an LD50 of 120 mg/kg.

The molecule `COc1ccc2c(c1)[C@H](c1ccc(C)cc1)[C@@H]1CCCN[C@H]21` had an LD50 in series [1] of 54 mg/kg. Besides, in the series with Mus musculus [2], the ED50 result was “No activity detected up to a dose of 1/5 LD50 ip in mice”.

The molecule `Cc1ccccc1[C@H]1c2ccccc2[C@@H]2[C@H]1CCCN2C` registered an LD50 in series [1] of 22 mg/kg. Further, the ED50 result in the series with Mus musculus [2] is “No activity detected up to a dose of 1/5 LD50 ip in mice”.

In the series with Mus musculus [3], `Cc1cccc([C@@H]2c3ccccc3[C@@H]3[C@H]2CCCN3C)c1` came in with an ED50 of 5 mg/kg. The molecule also displayed an LD50 in series [1] of 134 mg/kg.

Regarding `CC(C)c1ccc([C@H]2c3cc(O)ccc3[C@H]3NCCC[C@@H]23)cc1`, the LD50 in series [1] stood at 90 mg/kg. The ED50 result in the series on Mus musculus [2] is “No activity detected up to a dose of 1/5 LD50 ip in mice”.

In series [1], `COc1ccc2c(c1)[C@H](c1ccc(N)cc1)[C@@H]1CCCN[C@H]21` registered an LD50 of 50 mg/kg. In the series on Mus musculus [2], the ED50 result is “No activity detected up to a dose of 1/5 LD50 ip in mice”.

As to `Cc1ccc([C@@H]2c3cc(O)ccc3[C@@H]3[C@H]2CCCN3C)cc1`, in series [1], the LD50 is 187 mg/kg. For the same molecule, in the series with Mus musculus [2], the ED50 result is “No activity detected up to a dose of 1/5 LD50 ip in mice”.

`Cc1ccc([C@H]2c3cc(O)ccc3[C@H]3NCCC[C@@H]23)cc1` returned an LD50 in series [1] of 34 mg/kg. For the same molecule, in the series with Mus musculus [2], the ED50 entry is “No activity detected up to a dose of 1/5 LD50 ip in mice”.

In turn, `COc1cc2c(cc1OC)[C@@H]1[C@@H](CCCN1C)[C@H]2c1ccccc1` returned an LD50 in series [1] of 70 mg/kg. Also, in the series with Mus musculus [2], the ED50 result is “No activity detected up to a dose of 1/5 LD50 ip in mice”.

In series [1], `FC(F)(F)c1ccccc1[C@H]1c2ccccc2[C@H]2NCCC[C@@H]12` had an LD50 of 24 mg/kg. For the same molecule, the ED50 result in the series with Mus musculus [2] was “No activity detected up to a dose of 1/5 LD50 ip in mice”.

The molecule `Cc1ccccc1[C@@H]1c2ccccc2[C@@H]2[C@H]1CCCN2C` returned an ED50 with Mus musculus [3] greater than 40 mg/kg. The same molecule came in with an LD50 in series [1] of 106 mg/kg.

With `COc1ccc2c(c1)[C@H](c1ccc(C)cc1)[C@@H]1CCCN(C)[C@H]21`, the LD50 in series [1] was 6 mg/kg. For the same molecule, the ED50 entry with Mus musculus [2] was “No activity detected up to a dose of 1/5 LD50 ip in mice”.

Consider `CCCN1CCC[C@H]2[C@@H](c3ccccc3)c3ccccc3[C@H]21`, for which, in series [1], the 50% lethal dose (LD50) amounted to 90 mg/kg. Besides, in the series with Mus musculus [2], the ED50 result was “No activity detected up to a dose of 1/5 LD50 ip in mice”.

In turn, `Cc1ccc([C@H]2c3ccccc3[C@H]3NCCC[C@@H]23)cc1N` showed an LD50 in series [1] of 45 mg/kg. Further, the ED50 result in the series with Mus musculus [2] was “No activity detected up to a dose of 1/5 LD50 ip in mice”.

`Cc1ccc([C@H]2c3cc(O)ccc3[C@@H]3[C@H]2CCCN3C)cc1`: the LD50 in series [1] worked out at 9 mg/kg. For the same molecule, the ED50 result in the series on Mus musculus [2] is “No activity detected up to a dose of 1/5 LD50 ip in mice”.

For the molecule `Fc1ccccc1[C@H]1c2ccccc2[C@H]2NCCC[C@@H]12`, the LD50 in series [1] was determined as 71 mg/kg. In addition, the ED50 result with Mus musculus [2] is “No activity detected up to a dose of 1/5 LD50 ip in mice”.

Turning to `Nc1cccc([C@H]2c3ccccc3[C@H]3NCCC[C@@H]23)c1`, the ED50 in the series with Mus musculus [3] stood at 2 mg/kg. This molecule came in with an LD50 in series [1] of 28 mg/kg.

`COc1cc2c(cc1OC)[C@H]1NCCC[C@H]1[C@H]2c1ccc(N)cc1` displayed an LD50 in series [1] of 94 mg/kg. The ED50 entry with Mus musculus [2] was “No activity detected up to a dose of 1/5 LD50 ip in mice”.
